Reference: ChEMBL document CHEMBL4145643, “Antiplasmodial β-Triketone-Flavanone Hybrids from the Flowers of the Australian Tree Corymbia torelliana” (J Nat Prod, 2018)
Activity calls are given as the source filed them. The rule behind the calls is not given here.

Assays:
[1] = system: Plasmodium falciparum; test: Antiplasmodial activity against 4-aminoquinoline/antifolates-resistant Plasmodium falciparum Dd2 ring stage infected in human erythrocytes after 72 hrs by DAPI staining based method; type: functional, organism-based; settings: Dd2, 72 h
Summary of the method: (§1)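 Sorbitol-synchronized ring-stage parasites at 2% parasitemia, 0.3% hematocrit in human O+ erythrocytes. 16-point concentration-response, 40 μM to 0.5 nM. DAPI added in permeabilization buffer (Triton X-100, saponin, EDTA). Parasites counted by confocal high-content imaging. Normalized to DMSO and 5 μM puromycin controls. IC50 from four-parameter logistic fit.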

[2] = system: HEK293; test: Cytotoxicity against human HEK293 cells at 40 uM after 72 hrs by resazurin dye based fluorescence assay; type: cell-based; settings: hek293, 72 h
Summary of the method: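 HEK293 cells grown in DMEM with 10% FBS, seeded at 2000 cells/well 24 h before dosing. Compounds given as in the parasite assay (top 40 μM), 72 h at 37 °C and 5% CO2. Medium then replaced with 44 μM resazurin; fluorescence (530/595 nm) read after a further 5–6 h. Normalized to in-plate controls.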

[3] = system: Plasmodium falciparum; test: Antiplasmodial activity against drug-sensitive Plasmodium falciparum 3D7 ring stage infected in human erythrocytes after 72 hrs by DAPI staining based method; type: functional, organism-based; settings: 3D7, 72 h
Summary of the method: (§2)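 Sorbitol-synchronized ring-stage parasites in O+ erythrocytes (2% parasitemia, 0.3% hematocrit), culture medium RPMI-1640 with Albumax and human serum. 16-point dilution series, 40 μM to 0.5 nM, 72 h at 95% N2/5% O2/5% CO2. Parasites stained with DAPI in Triton X-100/saponin permeabilization buffer, counted by confocal imaging. Normalized to 0.4% DMSO and 5 μM puromycin controls. IC50 from four-parameter logistic fit.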

[4] = system: Plasmodium falciparum; test: Antiplasmodial activity against 4-aminoquinoline/antifolates-resistant Plasmodium falciparum Dd2 ring stage infected in human erythrocytes at 40 uM after 72 hrs by DAPI staining based method; type: functional
Summary of the method: as §1, with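 “erythrocytes. Culture medium: RPMI-1640 with glutamine, hypoxanthine, Albumax, human serum.” for “erythrocytes.”, “nM. Incubated 72 h under 95% N2, 5% O2, 5% CO2.” for “nM.”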

[5] = system: Plasmodium falciparum; test: Antiplasmodial activity against drug-sensitive Plasmodium falciparum 3D7 ring stage infected in human erythrocytes at 40 uM after 72 hrs by DAPI staining based method; type: functional, organism-based; summary of the method: as §2

Question: What does the source list for `C[C@H]1[C@@H](O)O[C@@H]2O[C@@]3(C)CC[C@H]4[C@H](C)CC[C@@H]1[C@@]24OO3` [ARTENIMOL]?
Answer: IC50 [1]: 0.00043 µM; Activity ([2]; 20 µM, in the assay text read “at 20 uM” for “at 40 uM”): 83%; IC50 [3]: 0.0004 µM

Question: `Cc1c(O)c2c(c3c1OC1=C(C(=O)C(C)(C)C(=O)C1(C)C)[C@@H]3CC(C)C)O[C@H](c1ccccc1)CC2=O` was tested. Which Activity ([2]; 40 µM) did it give?
Answer: The Activity was “Non-Toxic”.

Question: And the IC50 [3]?
Answer: The IC50 was 7.2 µM.

Question: How did the Activity ([2]; 40 µM) turn out when `CCc1nc(N)nc(N)c1-c1ccc(Cl)cc1` [PYRIMETHAMINE] was run?
Answer: The Activity was 62%.

Question: What about the Activity [4] of the same compound?
Answer: The Activity was 62%.

Question: `Cc1c2c(c(O)c3c1OC1=C(C(=O)C(C)(C)C(=O)C1(C)C)C3CC(C)C)C(=O)C[C@@H](c1ccccc1)O2` (stereo not given in full) was tested. Which IC50 [1] did it give?
Answer: The IC50 was 11.9 µM.

Question: What about the Activity ([2]; 40 µM) of the same compound?
Answer: The Activity was “Non-Toxic”.

Question: What about the IC50 [3] of the same compound?
Answer: Its IC50 is 9.8 µM.

Question: With `CC(C)CC[C@]1(O)[C@H](O)C(C)(C)[C@@H](O)C(C)(C)[C@@H]1O` as the compound, how does the Activity ([2]; 40 µM) read?
Answer: Its Activity is “Non-Toxic”.

Question: And the Activity [5]?
Answer: The Activity was “inactive”.

Question: And the Activity [4]?
Answer: The Activity was “inactive”.

Question: How did the Activity ([2]; 40 µM) turn out when `Cc1c(O)c([C@@H](CC(C)C)C2=C(O)C(C)(C)C(=O)C(C)(C)C2=O)c(O)c2c1O[C@H](c1ccccc1)CC2=O` was run?
Answer: The Activity was 75%.

Question: And the IC50 [3]?
Answer: The IC50 was 3.2 µM.

Question: `CCN(CC)CCCC(C)Nc1ccnc2cc(Cl)ccc12` (stereo not given) [CHLOROQUINE] was tested. Which Activity ([2]; 40 µM) did it give?
Answer: The Activity was “Non-Toxic”.

Question: For `C[C@H]1[C@H](OC(=O)CCC(=O)O)O[C@@H]2O[C@@]3(C)CC[C@H]4[C@H](C)CC[C@@H]1[C@@]24OO3` [ARTESUNATE], which Activity ([2]; 20 µM, in the assay text read “20 uM” for “40 uM”) is on record?
Answer: Its Activity is 94%.

Question: And the IC50 [3]?
Answer: The IC50 was 0.001 µM.

Question: How did the Activity ([2]; 40 µM) turn out when `CC(C)C[C@H]1C[C@@]2(CC[C@H]3C[C@@H]2C3(C)C)OC2=C1C(=O)C(C)(C)C(=O)C2(C)C` was run?
Answer: The Activity was “Non-Toxic”.

Question: And the IC50 [3]?
Answer: The IC50 was 16.6 µM.

Question: What about the Activity [4] of the same compound?
Answer: Its Activity is “inactive”.

Question: For `Cc1c(O)c2c(c3c1OC1=C(C(=O)C(C)(C)C(=O)C1(C)C)[C@H]3CC(C)C)O[C@H](c1ccccc1)CC2=O`, which Activity ([2]; 40 µM) is on record?
Answer: Its Activity is “Non-Toxic”.

Question: And the IC50 [3]?
Answer: Its IC50 is 7.2 µM.

Question: What does the source list for `Cc1c(O)c([C@H](CC(C)C)C2=C(O)C(C)(C)C(=O)C(C)(C)C2=O)c(O)c2c1O[C@H](c1ccccc1)CC2=O`?
Answer: Activity ([2]; 40 µM): 75%; IC50 [3]: 3.2 µM
